The source made the active and inactive calls. The rule behind the calls is not given here.
Tests used:
Cryptococcus neoformans = assay: […] activity against Cryptococcus neoformans ATCC 90113 by antimicrobial susceptibility test; format: functional, organism-based
Summary of the method: (§1)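 Modified 96-well microplate broth assay run on purified compounds, giving IC50 and MIC values, against ATCC strains C. albicans 90028, C. neoformans 90113, and S. aureus 6535 and 33591. Amphotericin B and rifampin served as positive controls, with DMSO as the negative control.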

Staphylococcus aureus [1] = assay: Antibacterial activity against Staphylococcus aureus ATCC 6535 by antimicrobial susceptibility test; format: functional, organism-based; summary of the method: as §1
Candida albicans = assay: Antifungal activity against Candida albicans B311 ATCC 90028 by antimicrobial susceptibility test; format: functional, organism-based; summary of the method: as §1
Plasmodium falciparum [2] = assay: Antiplasmodial activity against Plasmodium falciparum D6; format: functional, organism-based
Staphylococcus aureus [3] = assay: Antibacterial activity against Staphylococcus aureus ATCC 33591 by antimicrobial susceptibility test; format: functional, organism-based; summary of the method: as §1
Plasmodium falciparum [4] = assay: Antiplasmodial activity against Plasmodium falciparum W2; format: functional, organism-based
Vero [5] = assay: Cytotoxicity against african green monkey Vero cells at 56.42 uM; format: cell-based; settings: chlorocebus sabaeus
Vero [6] = assay: Cytotoxicity against african green monkey Vero cells; format: cell-based; settings: chlorocebus sabaeus
Summary of the method: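 Cytotoxicity assay with doxorubicin and 5-fluorouracil as positive controls and DMSO as the vehicle (negative) control.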

| IC50 (Plasmodium falciparum [2]) | IC50 (Plasmodium falciparum [4]) | Structure (SMILES) | Activity (Cryptococcus neoformans) | Activity (Staphylococcus aureus [1]) | Activity (Candida albicans) | Activity (Plasmodium falciparum [2]) | Activity (Staphylococcus aureus [3]) | Activity (Plasmodium falciparum [4]) | Activity (Vero [5]) | Activity (Vero [6]) |
| --- | --- | --- | --- | --- | --- | --- | --- | --- | --- | --- |
|  |  | CC(C)(O)[C@@H]1Cc2cc3ccc(=O)oc3cc2O1 | inactive | inactive | inactive | inactive | inactive | inactive |  |  |
| 1440 nM | 880 nM | COc1c(O)ccc2c1cnc1c3cc4c(cc3ccc21)OCO4 [DECARINE] | Active | Active |  |  | Active |  | Active | Not Active |
| 2040 nM | 3060 nM | COc1ccc([C@@H](CNC(=O)/C=C/c2ccccc2)OC(=O)/C=C/c2ccccc2)cc1OC [SYNCARPAMIDE] |  |  |  |  |  |  |  | Not Active |

Reference: ChEMBL document CHEMBL1148152, “Syncarpamide, a new antiplasmodial (+)-norepinephrine derivative from Zanthoxylum syncarpum” (J Nat Prod, 2004)
